How the values were obtained:
[1] = target: T1, Soluble guanylate cyclase (Homo sapiens) (UniProt Q02153+O75343+P33402+Q02108); experiment: Activation of human soluble guanylate cyclase assessed as production of cGMP in presence of nitric oxide donor, SIN-1 by LC-MS enzyme assay; format: protein-complex assay
[2] = Octanol-buffer partition coefficient, log D of the compound at pH 7.4; format: physicochemical
Method in brief: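 LogD measured by partition between octanol and pH 7.4 buffer.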

[3] = Apparent permeability from apical to basolateral side in dog RRCK cells; format: ADME, cell-based, Canis lupus familiaris, MDCKII-LE; settings: MDCK
Method in brief: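 Passive permeability measured in RRCK cells as Papp A→B, in units of 10^-6 cm/s.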

[4] = Intrinsic clearance in human liver microsomes assessed per mg of protein; format: ADME, Microsome
Method in brief: (§1)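 Intrinsic metabolic clearance in liver microsomes, expressed as µL/min/mg protein.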

CYP1A2 = target: T2, CYP1A2 (Homo sapiens, UniProt P05177); experiment: Inhibition of CYP1A2 at 3 uM; format: ADME
T2 sequence (P05177 whole entry): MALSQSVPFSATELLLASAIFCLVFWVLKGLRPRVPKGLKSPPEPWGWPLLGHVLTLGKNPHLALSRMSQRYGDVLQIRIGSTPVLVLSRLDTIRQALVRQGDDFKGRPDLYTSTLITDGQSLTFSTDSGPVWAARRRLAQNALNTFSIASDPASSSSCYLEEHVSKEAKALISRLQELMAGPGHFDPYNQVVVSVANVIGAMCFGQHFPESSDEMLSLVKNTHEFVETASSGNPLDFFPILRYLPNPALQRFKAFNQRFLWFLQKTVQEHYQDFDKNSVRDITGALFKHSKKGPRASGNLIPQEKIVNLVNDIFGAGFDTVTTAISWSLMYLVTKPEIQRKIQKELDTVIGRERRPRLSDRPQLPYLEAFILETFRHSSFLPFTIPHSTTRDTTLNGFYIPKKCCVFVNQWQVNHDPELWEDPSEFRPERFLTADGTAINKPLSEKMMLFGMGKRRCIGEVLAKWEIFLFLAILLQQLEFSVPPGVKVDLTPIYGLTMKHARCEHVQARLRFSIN

[5] = target: T1, Soluble guanylate cyclase (Homo sapiens); experiment: Activation of human soluble guanylate cyclase assessed as production of cGMP in presence of nitric oxide donor, SIN-1 by FP assay; format: protein-complex assay
Method in brief: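 Purified human sGC with the NO donor SIN-1 present. Enzyme converts GTP to cGMP, and the cGMP binds a cGMP-specific antibody included in the reactions. Read-out is fluorescence polarization.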

[6] = Activation of soluble guanylate cyclase in Sprague-Dawley rat thoracic aorta rings assessed as inhibition of noradrenaline-evoked vasoconstriction in presence of nitric oxide donor, DETA-NO
[7] = Intrinsic clearance in rat liver microsomes assessed per mg of protein; format: ADME, Microsome; method in brief: as §1
[8] = target: Voltage-gated inwardly rectifying potassium channel KCNH2 (Homo sapiens, UniProt Q12809); experiment: Inhibition of human ERG
Voltage-gated inwardly rectifying potassium channel KCNH2, sequence (Q12809 whole entry): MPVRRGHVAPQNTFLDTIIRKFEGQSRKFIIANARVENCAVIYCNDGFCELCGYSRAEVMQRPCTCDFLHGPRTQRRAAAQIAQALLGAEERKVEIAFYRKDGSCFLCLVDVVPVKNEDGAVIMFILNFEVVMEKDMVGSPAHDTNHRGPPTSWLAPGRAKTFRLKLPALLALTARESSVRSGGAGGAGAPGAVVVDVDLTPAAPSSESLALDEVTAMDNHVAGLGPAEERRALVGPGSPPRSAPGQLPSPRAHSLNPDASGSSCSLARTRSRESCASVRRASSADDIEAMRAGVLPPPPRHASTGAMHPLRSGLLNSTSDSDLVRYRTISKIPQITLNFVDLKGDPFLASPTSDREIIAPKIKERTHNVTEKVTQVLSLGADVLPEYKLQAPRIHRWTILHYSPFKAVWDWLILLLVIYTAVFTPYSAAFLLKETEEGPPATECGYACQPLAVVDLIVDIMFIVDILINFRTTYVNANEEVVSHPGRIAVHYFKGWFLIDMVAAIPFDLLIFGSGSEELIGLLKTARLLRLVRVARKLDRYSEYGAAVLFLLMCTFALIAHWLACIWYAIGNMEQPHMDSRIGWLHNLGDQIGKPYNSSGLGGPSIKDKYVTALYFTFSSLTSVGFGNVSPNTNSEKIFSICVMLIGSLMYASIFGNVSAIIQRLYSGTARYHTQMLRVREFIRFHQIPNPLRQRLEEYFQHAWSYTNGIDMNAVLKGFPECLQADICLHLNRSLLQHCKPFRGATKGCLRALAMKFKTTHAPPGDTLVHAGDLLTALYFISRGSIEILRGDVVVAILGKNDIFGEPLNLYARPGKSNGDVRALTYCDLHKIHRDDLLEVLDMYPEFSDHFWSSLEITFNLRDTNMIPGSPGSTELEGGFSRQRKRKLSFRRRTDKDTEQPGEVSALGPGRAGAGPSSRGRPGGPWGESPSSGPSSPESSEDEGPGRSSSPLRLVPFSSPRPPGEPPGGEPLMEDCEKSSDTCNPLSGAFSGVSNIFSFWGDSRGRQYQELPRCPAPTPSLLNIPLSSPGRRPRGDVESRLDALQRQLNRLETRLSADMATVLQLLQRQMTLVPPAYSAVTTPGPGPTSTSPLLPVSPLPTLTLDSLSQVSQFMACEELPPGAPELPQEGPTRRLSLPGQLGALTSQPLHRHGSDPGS

[9] = Clearance in rat at 2 mg/kg, iv; format: ADME, organism-based; design: dose 2 mg/kg, route intravenous; settings: in vivo
Method in brief: (§2)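 Rats dosed iv at 2 mg/kg. Clearance, volume of distribution at steady state and half-life derived after iv dosing.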

[10] = Volume of distribution at steady state in rat at 2 mg/kg, iv; format: ADME, organism-based; design: dose 2 mg/kg, route intravenous; settings: in vivo, read-out: Vdss; method in brief: as §2
[11] = Half life in rat at 2 mg/kg, iv; format: ADME, organism-based; design: dose 2 mg/kg, route intravenous; settings: in vivo; method in brief: as §2
[12] = Oral bioavailability in rat at 2 mg/kg; format: ADME, organism-based; settings: in vivo
Method in brief: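 Rats dosed orally at 2 mg/kg. Bioavailability determined after oral dosing, with a 2 mg/kg iv arm for reference.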

[13] = Apparent permeability of the compound by PAMPA assay; format: ADME
Method in brief: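 Passive permeability from a PAMPA screen, as Papp in units of 10^-6 cm/s.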

[14] = Activation of soluble guanylate cyclase in Sprague-Dawley rat thoracic aorta rings assessed as […] in presence of nitric oxide donor, DETA-NO; format: tissue-based

| SMILES | EC10 [1] | logD [2] | Papp A→B [3] | microsomal CLint [4] | inhibition at 3 µM (CYP1A2) | EC20 [5] | IC50 [6] | microsomal CLint [7] | INH [8] | clearance [9] | Vd [10] | half-life [11] | bioavailability [12] | Papp [13] | IC50 [14] |
| --- | --- | --- | --- | --- | --- | --- | --- | --- | --- | --- | --- | --- | --- | --- | --- |
| NC(=O)c1n[nH]c(-c2nc(Cc3ccccc3F)c3ccccn23)n1 | 2810 nM | 2.8 | 13 ×10⁻⁶ cm/s | < 8 µL/min/mg | 16% | – | – | – | – | – | – | – | – | – | – |
| Fc1ccccc1Cc1nc(-c2nc(C(F)F)n[nH]2)n2ccccc12 | 507 nM | 3.8 | 0.2 ×10⁻⁶ cm/s | 62 µL/min/mg | 49% | – | – | – | – | – | – | – | – | – | – |
| Fc1ccccc1Cc1nc(-c2nc(C(F)(F)F)n[nH]2)n2ccccc12 | 470 nM | 3.8 | 6 ×10⁻⁶ cm/s | 72 µL/min/mg | 57% | 281 nM | 40 nM | – | – | – | – | – | – | – | – |
| Nc1nc(-c2nn(Cc3ccccc3F)c3ncccc23)nc(N)c1N1CCOCC1 | 44 nM | 3.1 | – | – | – | 11 nM | 11 nM | – | – | – | – | – | – | – | – |
| FC(F)(F)c1n[nH]c(-c2nc(Cc3cncnc3)c3ccccn23)n1 | 210 nM | 1.8 | 19 ×10⁻⁶ cm/s | < 7 µL/min/mg | 82% | 80 nM | 60 nM | < 16 µL/min/mg | > 10 µM | 9.9 mL/min/kg | 3.7 L/kg | 246 min | 61% | – | – |
| OCc1ccc(-c2nn(Cc3ccccc3)c3ccccc23)o1 | 3360 nM | 3.7 | 6 ×10⁻⁶ cm/s | 212 µL/min/mg | 69% | – | – | – | – | – | – | – | – | – | – |
| Fc1ccccc1Cc1nc(-c2nc(C(F)(F)F)n[nH]2)c2cccnn12 | 224 nM | – | – | – | – | – | – | – | – | – | – | – | – | – | – |
| Fc1ccccc1Cc1nc(-c2nc(C(F)(F)C(F)(F)F)n[nH]2)n2ccccc12 | 1170 nM | 4.2 | 3 ×10⁻⁶ cm/s | 92 µL/min/mg | 31% | – | – | – | – | – | – | – | – | – | – |
| Fc1ccccc1Cc1nc(-c2nc(C(F)(F)F)n[nH]2)n2cccnc12 | 724 nM | 2.5 | 28 ×10⁻⁶ cm/s | 17 µL/min/mg | 17% | 221 nM | – | – | – | – | – | – | – | – | – |
| Fc1ccccc1Cc1nc(-c2nc(Cc3ccccc3)n[nH]2)n2ccccc12 | 840 nM | – | 0.5 ×10⁻⁶ cm/s | – | 29% | 554 nM | – | – | – | – | – | – | – | – | – |
| CS(=O)(=O)c1n[nH]c(-c2nc(Cc3ccccc3F)c3ccccn23)n1 | 1340 nM | 1.2 | – | 14 µL/min/mg | 3% | – | – | – | – | – | – | – | – | – | – |
| Cc1ncc(Cn2nc(-c3nc(C(F)(F)F)n[nH]3)c3cccnc32)cn1 | – | – | – | < 7 µL/min/mg | < 5% | 58 nM | – | – | – | – | – | – | – | 27 ×10⁻⁶ cm/s | – |
| Fc1ccccc1Cc1nc(-c2nc(C(F)(F)F)n[nH]2)c2ccccn12 | 658 nM | 3.9 | 17 ×10⁻⁶ cm/s | 20 µL/min/mg | 66% | 1070 nM | – | – | – | – | – | – | – | – | – |
| Fc1ccccc1Cn1nc(-c2nc(C(F)(F)F)n[nH]2)c2cccnc21 | 60 nM | 3.2 | 20 ×10⁻⁶ cm/s | < 11 µL/min/mg | 20% | 22 nM | – | – | – | 8 mL/min/kg | 3.1 L/kg | 282 min | 66% | – | 33 nM |
| Cc1n[nH]c(-c2nc(Cc3ccccc3F)c3ccccn23)n1 | 393 nM | 3.3 | 1 ×10⁻⁶ cm/s | 124 µL/min/mg | 23% | – | – | – | – | – | – | – | – | – | – |
| Cc1ncc(Cc2nc(-c3nc(C(F)(F)F)n[nH]3)n3ccccc23)cn1 | 366 nM | 2.1 | 27 ×10⁻⁶ cm/s | < 8 µL/min/mg | 5% | 245 nM | – | – | – | – | – | – | – | – | – |
| Cc1ncc(Cc2nc(-c3nc(C(F)(F)F)n[nH]3)n3cccc(F)c23)cn1 | – | 2 | 23 ×10⁻⁶ cm/s | < 8 µL/min/mg | 15% | 73 nM | – | – | – | – | – | – | – | – | – |
| Fc1ccccc1Cc1nc(-c2ncn[nH]2)n2ccccc12 | 2800 nM | 3.3 | 8 ×10⁻⁶ cm/s | 175 µL/min/mg | 39% | – | – | – | – | – | – | – | – | – | – |

Reference: ChEMBL document CHEMBL1914314, “Acidic triazoles as soluble guanylate cyclase stimulators” (Bioorg Med Chem Lett, 2011)
